This note sets out measurements from PubChem BioAssay AID504597 (Broad Institute, 2011).

The assay deals with U2OS HRE-luciferase reporter, luminescence, HIF activation. As to the kind of experiment: hypoxia pathway transcriptional activation in cells – U2OS cells, luminescence, dry powder, set 9, dose response (AID 504597). The gist of the method: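 Measured by: luciferase luminescence, Steady-Glo reagent. System: U2OS cells carrying 3×HRE-luciferase reporter. Amount: 6,000 cells per well. Compound: 8-point series in 3-fold steps, pinned from 7.5 mM stock.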
Consider `c1ccc(-c2cccc(CNc3nc(-c4ccccn4)nnc3-c3ccccc3)c2)cc1`, for which the AC40 was 816 nM.

Turning to `c1ccc(CCNc2nc(-c3ccccn3)nnc2-c2ccccc2)cc1`, the AC40 is 3210 nM. `c1ccc(-c2ccc(CNc3nc(-c4ccccn4)nnc3-c3ccccc3)cc2)cc1`: the AC40 was 461 nM. To `CC(C)(C)c1ccc(CNc2nc(-c3ccccn3)nnc2-c2ccccc2)cc1` belongs 546 nM. Take `CC(C)(C)CCNc1nc(-c2ccccn2)nnc1-c1ccccc1`: the AC40 was 1020 nM. With `Clc1cccc(CNc2nc(-c3ccccn3)nnc2-c2ccccc2)c1`, the AC40 is 1480 nM.
